Experimental data published in ChEMBL document CHEMBL1153411, “Comparing anti-HIV, antibacterial, antifungal, micellar, and cytotoxic properties of tricarboxylato dendritic amphiphiles” (Bioorg Med Chem, 2009).
Converted amounts (≈) assume the structure as drawn.

Assays:
[1] = Slope of log critical micelle concentration versus chain length n in aqueous potassium hydroxide by conductivity measurement; details: buffer
[2] = Critical micelle concentration in aqueous triethanalamine using drop shape analysis by surface tension measurement; assay type: physicochemical; details: buffer
Summary of the method: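 Surface tension from pendent drops on an 18-gauge needle in triethanolamine/water 0.9% (wt/vol), with solution pH 8.0–9.5. Drop kept in a cuvette holding aqueous triethanolamine to maintain humidity, and camera magnification calibrated from needle tip width. CMC from the break in surface tension versus log concentration.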

[3] = tested on: Candida albicans; experiment: Antifungal activity against Candida albicans; assay type: functional
Summary of the method: (§1)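 Whole-cell growth-inhibition assays against L. plantarum or C. albicans, compounds added from aqueous triethanolamine stocks. Activity expressed as MIC99, the concentration giving complete inhibition of growth. Error ±1 twofold dilution.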

[4] = Critical micelle concentration in aqueous potassium hydroxide by conductivity measurement; assay type: physicochemical; details: buffer
Summary of the method: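 Measured in potassium hydroxide solutions at high pH so that only the trianion is present. Solutions stirred during conductivity measurement. CMC taken by least-squares fits of the linear portions of conductivity-versus-concentration plots on either side of the break.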

[5] = Critical micelle concentration in aqueous triethanalamine at pH 8.0 to 9.5 by fluorescence spectra measurement; details: buffer
[6] = tested on: Human immunodeficiency virus 1; experiment: Antiviral activity against HIV1 3B with X4 trophism infected in human HeLa cells after 2 hrs by beta-galactosidase reporter gene assay; assay type: functional, organism-based; details: Human immunodeficiency virus 1, 3B
Summary of the method: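 CD4+, LTR-driven β-galactosidase HeLa cells exposed 2 h to HIV-1 IIIB plus serial compound dilutions. Virus and compound then washed out and cells cultured 48 h in RPMI 1640/10% FBS at 37 °C, 5% CO2. Lysate β-galactosidase measured by chemiluminescence, with virus-only wells as 100% infection. EC50 by linear regression; SD ±10%.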

[7] = tested on: Lactiplantibacillus plantarum; experiment: Antibacterial activity against Lactobacillus plantarum; assay type: functional
Summary of the method: as §1

[8] = Cytotoxicity against human epithelial cells by MTT assay; assay type: cell-based; details: Epithelial cell
Summary of the method: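 Same HeLa cells and same conditions as the infection assay, on a separate plate without virus. Viability measured by MTT reduction. EC50 by linear regression; SD ±10%.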

[9] = tested on: Neisseria gonorrhoeae; experiment: Antibacterial activity against Neisseria gonorrhoeae ATCC 31426 after 4 days by broth microdilution method; assay type: functional; details: ATCC 31426, 96 h
Summary of the method: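 Strain ATCC 31426 from chocolate agar (1% hemoglobin) colonies, grown 4 d in GC broth at 37 °C in an anaerobic jar with CO2 generator. Cells taken up in buffered saline gelatin and allowed to settle 4 h. Broth microdilution over 6.25 mg/mL down to 0.55 µg/mL. Plates incubated 4 d at 37 °C, in triplicate. MIC is the lowest concentration giving prominent visible decrease in turbidity; ±1 twofold dilution.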

[10] = Ratio of EC50 for human HeLa cells to EC50 for HIV1 3B infected in human HeLa cells
[11] = Safety ratio of critical micelle concentration in aqueous potassium hydroxide to MIC99 for Candida albicans; assay type: toxicity; details: buffer
[12] = Safety ratio of critical micelle concentration in aqueous triethanalamine at pH 7.4 to MIC99 for Candida albicans; assay type: toxicity; details: aqueous triethanolamine
[13] = Safety index, ratio of EC50 for human epithelial cells to MIC99 for Candida albicans; assay type: toxicity, cell-based, Epithelial cell
[14] = Critical micelle concentration in aqueous triethanalamine at pH 6.4 by fluorescence spectra measurement; assay type: physicochemical
Summary of the method: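 Measured in triethanolamine/water 0.9% (wt/vol) with pH adjusted to 7.4 or 6.4, using pyrene as micelle probe. Mixtures shaken at least 24 h. Excitation 334 nm, bandpasses 5/2.5 nm. CMC from emission intensities of the I1 (373 nm) and I3 (384 nm) peaks.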

[15] = Solubility of compound in phosphate buffer at pH 7.2; assay type: physicochemical
[16] = Solubility of compound in triethanolamine solution; assay type: physicochemical

Compound	slope of logCMC vs n [1]	CMC [2]	MIC99 [3]	CMC [4]	CMC [5]	EC50 [6]	MIC99 [9]	CMC [14]	solubility [15]	solubility [16]	MIC99 [7]	EC50 [8]	Ratio EC50 [10]	Ratio [11]	selectivity ratio [12]	selectivity ratio [13]
CCCCCCCCCCCCCCCCCCNC(=O)NC(CCC(=O)O)(CCC(=O)O)CCC(=O)O	-0.3	2200 µM	1400 µM (≈ 760 µg/mL)	330 µM	2300 µM	240 µM	130 µM (≈ 70.6 µg/mL)				1400 µM (≈ 760 µg/mL)	280 µM	1.2			
CCCCCCCCCCCCCCCCNC(=O)NC(CCC(=O)O)(CCC(=O)O)CCC(=O)O	-0.3	4900 µM	47 µM (≈ 24.2 µg/mL)	2300 µM	7100 µM	180 µM	2800 µM (≈ 1440 µg/mL)	480 µM			6000 µM (≈ 3090 µg/mL)	350 µM	1.9	49	83	7
CCCCCCCCCCCCCCNC(=O)NC(CCC(=O)O)(CCC(=O)O)CCC(=O)O	-0.3		1600 µM (≈ 779 µg/mL)	8400 µM		270 µM	12000 µM (≈ 5840 µg/mL)				6400 µM (≈ 3110 µg/mL)		1.1			
CCCCCCCCCCCCCC(=O)NC(CCC(=O)O)(CCC(=O)O)CCC(=O)O	-0.175		610 µM (≈ 279 µg/mL)	3500 µM		740 µM	12000 µM (≈ 5490 µg/mL)				610 µM (≈ 279 µg/mL)	300 µM				
CCCCCCCCCCCCCCOC(=O)NC(CCC(=O)O)(CCC(=O)O)CCC(=O)O			1600 µM (≈ 780 µg/mL)			370 µM	580 µM (≈ 283 µg/mL)				6400 µM (≈ 3120 µg/mL)	620 µM	1.7			
CCCCCCCCCCCCCCCCOC(=O)NC(CCC(=O)O)(CCC(=O)O)CCC(=O)O		6800 µM	47 µM (≈ 24.2 µg/mL)		6400 µM	170 µM	280 µM (≈ 144 µg/mL)				6000 µM (≈ 3090 µg/mL)	440 µM	2.6			

Second part, led by results:

slope of logCMC vs n [1]	CMC [2]	MIC99 [3]	CMC [4]	CMC [5]	EC50 [6]	MIC99 [9]	CMC [14]	solubility [15]	solubility [16]	Compound	MIC99 [7]	EC50 [8]	Ratio EC50 [10]	Ratio [11]	selectivity ratio [12]	selectivity ratio [13]
-0.3	340 µM	2700 µM (≈ 1620 µg/mL)	40 µM	400 µM	120 µM	120 µM (≈ 71.9 µg/mL)				CCCCCCCCCCCCCCCCCCCCCCNC(=O)NC(CCC(=O)O)(CCC(=O)O)CCC(=O)O	940 µM (≈ 563 µg/mL)	260 µM	2.2			
-0.3	1400 µM	2800 µM (≈ 1600 µg/mL)	120 µM	1300 µM	130 µM	120 µM (≈ 68.5 µg/mL)				CCCCCCCCCCCCCCCCCCCCNC(=O)NC(CCC(=O)O)(CCC(=O)O)CCC(=O)O	1400 µM (≈ 799 µg/mL)	210 µM	1.6			
-0.175	11000 µM	280 µM (≈ 144 µg/mL)	71 µM	11000 µM		2700 µM (≈ 1390 µg/mL)				CCCCCCCCCCCCCCCCCC(=O)NC(CCC(=O)O)(CCC(=O)O)CCC(=O)O	540 µM (≈ 277 µg/mL)					
	320 µM	1300 µM (≈ 780 µg/mL)		330 µM	110 µM	120 µM (≈ 72 µg/mL)				CCCCCCCCCCCCCCCCCCCCCCOC(=O)NC(CCC(=O)O)(CCC(=O)O)CCC(=O)O	1300 µM (≈ 780 µg/mL)	360 µM	3.3			
-0.175	17000 µM	290 µM (≈ 141 µg/mL)	1500 µM	18000 µM	230 µM	12000 µM (≈ 5830 µg/mL)		6900 µM (≈ 3350 µg/mL)		CCCCCCCCCCCCCCCC(=O)NC(CCC(=O)O)(CCC(=O)O)CCC(=O)O	570 µM (≈ 277 µg/mL)	940 µM	4			
-0.175	2000 µM	7.7 µM (≈ 4.39 µg/mL)	13 µM	1500 µM	130 µM	120 µM (≈ 68.4 µg/mL)	150 µM	79 µM (≈ 45 µg/mL)	> 22000 µM	CCCCCCCCCCCCCCCCCCCCCC(=O)NC(CCC(=O)O)(CCC(=O)O)CCC(=O)O	490 µM (≈ 279 µg/mL)	250 µM		1.7	52	32
-0.175	3000 µM	16 µM (≈ 8.67 µg/mL)	34 µM	3200 µM	170 µM	130 µM (≈ 70.4 µg/mL)				CCCCCCCCCCCCCCCCCCCC(=O)NC(CCC(=O)O)(CCC(=O)O)CCC(=O)O	520 µM (≈ 282 µg/mL)	340 µM		2	10	21
	2800 µM	180 µM (≈ 97.9 µg/mL)		2700 µM	130 µM	65 µM (≈ 35.3 µg/mL)				CCCCCCCCCCCCCCCCCCOC(=O)NC(CCC(=O)O)(CCC(=O)O)CCC(=O)O	1400 µM (≈ 761 µg/mL)	350 µM	2.7			
	500 µM	1400 µM (≈ 801 µg/mL)		800 µM	130 µM	120 µM (≈ 68.6 µg/mL)				CCCCCCCCCCCCCCCCCCCCOC(=O)NC(CCC(=O)O)(CCC(=O)O)CCC(=O)O	1400 µM (≈ 801 µg/mL)	280 µM	2.2			
